# Screening data: PubChem BioAssay, Broad Institute
# CDK5 inh: blocks human CDK5/p35 kinase activity; Q00535+Q15078; inhibition, % at 10 µM; 0.01% of 330,000 active; Recombinant CDK5/p35, ADP-Glo luminescence, 60 min;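 active = highest replicate inhibition of at least 50% and at least 75% of replicates reaching 50%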;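 also: plate controls were DMSO neutral control for no effect and GW8510 at 10 µM for full effect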
# Target sequence (Q00535 whole entry, looked up): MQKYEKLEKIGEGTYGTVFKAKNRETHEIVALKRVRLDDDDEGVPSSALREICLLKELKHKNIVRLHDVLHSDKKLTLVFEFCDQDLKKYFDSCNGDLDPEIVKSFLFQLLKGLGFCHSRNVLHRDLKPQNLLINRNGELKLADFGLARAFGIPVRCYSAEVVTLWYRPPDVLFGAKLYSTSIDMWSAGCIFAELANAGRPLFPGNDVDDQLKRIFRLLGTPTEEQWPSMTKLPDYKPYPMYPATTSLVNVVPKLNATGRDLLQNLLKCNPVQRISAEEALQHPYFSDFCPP
# Target sequence (Q15078 whole entry, looked up): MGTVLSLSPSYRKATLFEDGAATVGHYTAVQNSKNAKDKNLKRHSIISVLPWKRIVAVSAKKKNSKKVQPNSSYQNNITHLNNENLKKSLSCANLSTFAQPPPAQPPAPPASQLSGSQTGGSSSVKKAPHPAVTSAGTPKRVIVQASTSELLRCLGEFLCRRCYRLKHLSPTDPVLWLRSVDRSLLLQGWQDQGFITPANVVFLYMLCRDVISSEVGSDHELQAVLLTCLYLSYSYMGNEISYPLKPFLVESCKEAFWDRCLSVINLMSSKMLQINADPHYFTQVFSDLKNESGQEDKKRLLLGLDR
# CAL PDZ FP-1: human CAL PDZ-peptide interaction inhibition; purified CAL PDZ, TMR-peptide fluorescence polarization, 1 h; inhibition, % at 20 µM; 0.02% of 330,000 active; AID 504414;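 active = highest replicate inhibition of at least 40%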;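 also: plate controls were DMSO neutral control wells for no effect and unlabeled competitor peptide control wells for full effect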
#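 Test system: tagged CAL PDZ domain / Buffer or medium: sodium phosphate/NaCl buffer pH 7.4 with TCEP, IgG, Thesit / Reagent: TMR-labelled reporter peptide T*-PRC34 bound in PDZ groove / Compound dosing: single point, 20 µM / Schedule: 1 h incubation at room temperature before polarization reading / Technique: fluorescence polarization (mP) / Benchmarks: unlabelled peptide, DMSO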
# PvdQ acylase: P. aeruginosa PvdQ acylase inhibition; purified PvdQ acylase, fluorescence plate reader; inhibition, % at 10 µM; 0.063% of 340,000 active; in the data active = inhibition above about 30%, passing the limit was not always enough;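 also: 0% = vehicle neutral wells and 100% = reference inhibitor wells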
# Glyco luc inh: blocks N-linked glycosylation in D54 reporter cells; AID 588692; D54 ERlucT glycosylation luciferase reporter, 24 h; percent of 100 nM tunicamycin response; 0.23% of 360,000 active; reporter increase, % at 12.5 µM;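 active = mean luciferase reporter signal, scaled so untreated is 0 and the glycosylation-blocking control 100, at or above a set limit in every replicate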;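 also: luciferase carries N-glycosylation sites so blocking glycosylation raises the light; 0% = median of neutral control wells and 100% = median of 100 nM tunicamycin wells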
# Vif inh: blocks HIV Vif function | HEK293T cells, Vif self-association by quenched fluorescence, imaging, 24 h | inhibition, % at 7.49 µM | 0.35% of 340,000 active | AID 602346; in the data active = inhibition above about 50%, passing the limit was not always enough
# CAL PDZ FP-2: CAL PDZ (human) peptide binding inhibition; purified CAL PDZ, TMR-peptide fluorescence polarization, 1 h; inhibition, % at 24.9 µM; 0.92% of 300,000 active;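 active = mean inhibition of at least 30% with at least half of replicates also reaching 30%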;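 also: 0% = DMSO neutral control and 100% = excess unlabeled competitor peptide PRC23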
# Active calls of the source: *; . = no result given. Hits are enriched below; roughly 1.4% of the tested compounds scored in any of these assays.
SMILES,CDK5 inh,CAL PDZ FP-1,PvdQ acylase,Glyco luc inh,Vif inh,CAL PDZ FP-2
CCC(=O)N1CCN(c2ccc(NC(=O)c3ccc([N+](=O)[O-])o3)cc2)CC1,0,-1,14,-3,73*,-5
O=C(COC(=O)c1ccc(Cl)c(S(=O)(=O)NCc2ccccc2)c1)NC1CC1,1,-1,-9,0,77*,8
CCNc1c([N+](=O)[O-])c(=O)oc2ccccc12,-2,-2,-11,1,-4,56*
COc1ccccc1CC(=O)NC1CCCc2ccccc21 (stereo unspecified),-4,-1,-1,-2,9,1
CCOC(=O)C1=C(C)N=C2SC(C(=O)OC)=CC(=O)N2C1c1cc(OC)c(OC)c(OC)c1 (stereo unspecified),1,1,-15,4,-1,-2
NC(=O)c1ccc2c(=O)n3c(-c4cc(Cl)c(N)c(Cl)c4)csc3nc2c1,0,-2,-5,29*,-1,-3
COc1ccc(OC)c(C(C[N+](=O)[O-])c2c(C)cc3ccccn23)c1 (stereo unspecified),-1,0,-18,11,8,48*
COc1ccc(C(C)(O)c2nc(-c3ccc(S(C)(=O)=O)cc3)cs2)cc1 (stereo unspecified),.,.,.,-4,5,.
CC(C)CC1NC(=O)N(CC(=O)N(C)C2CCCCC2)C1=O (stereo unspecified),-1,0,-16,0,-2,108*
O=C(c1cc2ccccc2oc1=O)N(Cc1ccco1)Cc1cccs1,0,-3,-2,-2,59*,1
CCOc1cc(N2CCOCC2)c(OCC)cc1NC(=O)COC(=O)c1cc(C)cc(C)c1,2,0,3,1,2,-6
CN(CC(=O)NCC(=O)Nc1ccc(F)cc1)CC(=O)Nc1ccc(Cl)c(C(F)(F)F)c1,2,-1,-8,1,5,47*
Cc1cc(C)n(CC(=O)c2cccc([N+](=O)[O-])c2)n1,2,-1,-21,2,-3,36*
CCOC(=O)c1sc(-c2ccc(Cl)cc2Cl)nc1O,1,0,-12,3,3,49*
Fc1ccc(Cn2nnc3ccccc32)cc1,0,.,-16,-2,-4,123*
CCOC(=O)c1c(C)[nH]c(C)c1C(=O)COC(=O)CCc1ccccc1,0,0,-10,0,-4,-4
CN(c1ccccc1)S(=O)(=O)c1cccc(C(=O)NCCc2c[nH]c3ccccc23)c1,0,9,-14,-6,-5,59*
Cc1cccc(C(C#N)c2ccc(Cl)nn2)c1 (stereo unspecified),-2,0,89*,0,-1,3
C=CCC1NS(=O)(=O)OC(CCc2ccccc2)C1O (stereo unspecified),0,1,21,0,0,-1
O=C(Nc1cccc(NC(=O)c2ccc(Br)o2)n1)c1ccc(Br)o1,0,1,-12,2,1,.
Cc1ccc(-n2nc(C)c(NC(=O)CCl)c2C)cc1C,0,-3,-13,48*,-1,-2
CCOCc1c(C(=O)NCC(c2ccco2)N2CCCC2)oc2ccccc12 (stereo unspecified),0,-1,7,-4,-1,2
COc1ccccc1-c1cc(C(F)(F)F)nc(S(=O)(=O)CCCC(=O)Nc2cc(C)on2)n1,-1,-2,-4,-17,60*,2
COc1ccc(CN(C#N)c2nc(C)cc(C)n2)cc1,0,-1,3,-1,6,-2
COc1cc(C(=O)N/N=C/c2ccc3c(c2)c2ccccc2n3C)ccc1O,-1,0,-5,34*,2,-3
SMILES,CDK5 inh,CAL PDZ FP-1,PvdQ acylase,Glyco luc inh,Vif inh,CAL PDZ FP-2
CCN(CC)C(=O)c1nc[nH]c1C(=O)N1CCC(C)CC1,-2,1,-26,2,-1,-2
COc1ccc(-c2cn3cc(C)ccc3n2)cc1OC,1,0,-19,-10,12,1
CCCCN(CCCC)C(=O)/C=C/c1cccc([N+](=O)[O-])c1,1,0,-16,-4,-13,0
CCOc1ccc(NC(=O)CN(C)C(=O)c2ccccc2-n2cnnn2)cc1OCC,0,-2,7,2,-4,2
CCN(CC)c1c(C)nc2ccc(C(=O)NCc3ccc4c(c3)OCO4)cn12,.,.,.,-1,-6,.
CCN(CC)S(=O)(=O)c1cccc(NC(=O)COC(=O)c2[nH]c(C)c(C(C)=O)c2C)c1,.,.,.,1,-23,.
COc1ccc(CNC(=O)C2CCCN2S(=O)(=O)c2ccc(Cl)cc2)cc1 (stereo unspecified),0,-2,-16,-1,-4,-3
COc1ccc(/C=C/CN2CCCC(CO)(Cc3cccc(Cl)c3)C2)cc1 (stereo unspecified),0,-2,-13,1,-12,54*
Cc1cccc2cc(/C=C/C(=O)c3ccco3)c(Cl)nc12,.,.,.,31*,-2,.
CC(=O)N1c2ccc(S(=O)(=O)N3CCCCC3)cc2CC1C(=O)NCc1ccccc1C (stereo unspecified),0,-1,-13,1,1,39*
COc1ccc(OCC(O)CNC(=O)c2ccc(Br)cc2)cc1 (stereo unspecified),-2,13,-10,2,9,72*
COc1cccc(OC)c1C(=O)N1CCN(Cc2ccc3c(c2)OCO3)CC1,1,0,-8,-2,12,.
COC(=O)Nc1ccc(S(=O)(=O)N2CCCCC2C(=O)O)cc1 (stereo unspecified),1,-1,-14,0,0,73*
Cc1nnc(SCc2ccccc2C#N)n1-c1ccccc1,1,.,-18,0,52,-5
O=C(OCc1cc(=O)n2ccsc2n1)c1ccccc1NCCO,-3,-1,-11,-3,-2,-1
COc1cc([N+](=O)[O-])cc(/C=N/NC(=O)CSc2ccccn2)c1O,1,-3,-4,2,-6,1
Cc1cc(OCC(=O)NCc2ccccn2)c2c(C)cc(=O)oc2c1,2,0,-8,2,13,47*
COc1ccc([C@@H]2[C@@H]3C(=O)N(C(C)(C)C)C(=O)[C@@H]3[C@]3(C)C(=O)N(c4cccc(Br)c4)C(=O)N23)cc1,-3,0,16,-1,-1,-2
COc1cc([N+](=O)[O-])cc(/C=N/NC(=O)Cn2cncn2)c1O,-2,0,-9,2,-3,48*
COc1cc(C(=O)OCn2nnc3ccccc3c2=O)cc(OC)c1OC,0,-1,12,4,8,-1
O=C(NCc1ccccc1Cl)C1=CC=CN2CCS(=O)(=O)N=C12,1,0,-3,0,-3,-2
CCC1CCC2(CC1)NC(=O)N(CC(=O)Nc1ccc(OC)c(Cl)c1)C2=O (stereo unspecified),0,0,-11,4,-12,81*
COc1ccc(NC(=O)NNC(=O)C(C)Oc2ccc3ccccc3c2)cc1 (stereo unspecified),-2,0,-15,.,.,-5
Cc1nn2c3ccccc3nc2c2ccccc12,-3,43*,-16,8,6,.
